Screening results from PubChem BioAssay.
ANO1 block: inhibitors of mouse TMEM16A calcium-activated chloride channel. HEK293 TMEM16A/YFP iodide influx fluorescence, ionomycin. normalized B-score (activity score, 25-100; higher = stronger inhibition) at 10 µM. 1.2% of 310,000 active. AID 588511;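 active = ratio plate-corrected score three or more library SD toward inhibition, starting fluorescence score within five deviations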;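 note: score derived from kinetic fluorescence span divided by baseline fluorescence per well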
TMEM16A act: activators or potentiators of mouse TMEM16A chloride channel. Q8BHY3. HEK293 TMEM16A/YFP-H148Q/I152L, iodide quench fluorescence; stronger effect = lower value. B-score at 10 µM. 0.3% of 340,000 active. AID 623877;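 active = fluorescence-ratio B-score plate-corrected deviation score at least 3 library SD below zero, with starting fluorescence score within 5 deviations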;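 note: channel opened by trigger with iodide after compound preincubation; score built on the fluorescence ratio of max minus min over baseline; more negative score means more quench and so TMEM16A activation or potentiation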
MT1-MMP act inh: inhibitors of human MT1-MMP activation. P50281. HT1080 RFP-PRO-GFP cells, GFP/RFP ratio fluorescence, overnight; percent of plate control window, DMSO zero. GFP/RFP ratio change, % at 20 µM. 0.061% of 360,000 active. AID 651647;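 active = GFP/RFP ratio change of at least 30% with cell ATP level not reduced by more than half and red fluorescence within 50% of control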
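Material – HT1080 RFP-PRO-GFP cells · Control set – DMSO wells and RFP-L50D-GFP cells · Incubation – overnight cell settling, then overnight compound exposure, 37 °C, 5% CO2 · Compound dosing – single-point 20 µM compound, 1% DMSO · Read-out – GFP/RFP fluorescence ratio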
DAGLB inh: diacylglycerol lipase beta (human) inhibition | HEK293T DAGLB membrane lysate, EnzChek fluorogenic substrate | inhibition, % at 5.17 µM | 0.059% of 340,000 active | AID 504411; in the data active = inhibition above about 34%
TMEM16A reconf: TMEM16A (mouse) chloride channel inhibition, re-confirmation; shares compounds with ANO1 block; HEK293 TMEM16A/YFP-H148Q, iodide quench fluorescence; ionomycin added to raise cell calcium; inhibition, % at 10 µM; 39% of 2,300 active;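 active = mean duplicate percent inhibition, scaled so buffer wells are 0 and the reference blocker 100, over three buffer SD above buffer mean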
HEK293 Ca mobil: counter-screen for TMEM16A inhibitors: effect on calcium mobilization; shares compounds with ANO1 block; TMEM16A/YFP HEK293, Fluo4 calcium mobilization; calcium response (% of ionomycin), % at 10 µM; 2% of 2,300 active;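 active = duplicate-averaged calcium signal over 20% of the ionomycin maximum, relative to buffer baseline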;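 note: each well's signal is peak minus trough fluorescence divided by its pre-addition baseline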
Parental YFP cnt: acts in parental YFP-HEK293 cells lacking TMEM16A, counter-screen. shares compounds with ANO1 block. iodide YFP quench, ionomycin. YFP ratio F(max-min)/F0 at 10 µM. 2,300 tested, under 10 active. AID 652233;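 active = yellow fluorescent protein signal ratio exceeding the buffer control mean by over 5 SD of those controls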;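 note: ratio is mean of duplicate wells from kinetic YFP trace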
ClC-1 inh: rat ClC-1 inhibition, TMEM16A specificity screen; AID 652236; CHO ClC-1-YFP, iodide influx fluorescence quench; iodide control reads 0, buffer control 100; ratio percent, % at 10 µM; shares compounds with ANO1 block; 2,300 tested, under 10 active;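 active = duplicate-mean ratio percent above the mean of iodide-only control wells, which defines zero, plus 5 of their SD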;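 note: higher percent means stronger block of ClC-1 iodide influx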
Target sequence (P35524 whole entry, looked up): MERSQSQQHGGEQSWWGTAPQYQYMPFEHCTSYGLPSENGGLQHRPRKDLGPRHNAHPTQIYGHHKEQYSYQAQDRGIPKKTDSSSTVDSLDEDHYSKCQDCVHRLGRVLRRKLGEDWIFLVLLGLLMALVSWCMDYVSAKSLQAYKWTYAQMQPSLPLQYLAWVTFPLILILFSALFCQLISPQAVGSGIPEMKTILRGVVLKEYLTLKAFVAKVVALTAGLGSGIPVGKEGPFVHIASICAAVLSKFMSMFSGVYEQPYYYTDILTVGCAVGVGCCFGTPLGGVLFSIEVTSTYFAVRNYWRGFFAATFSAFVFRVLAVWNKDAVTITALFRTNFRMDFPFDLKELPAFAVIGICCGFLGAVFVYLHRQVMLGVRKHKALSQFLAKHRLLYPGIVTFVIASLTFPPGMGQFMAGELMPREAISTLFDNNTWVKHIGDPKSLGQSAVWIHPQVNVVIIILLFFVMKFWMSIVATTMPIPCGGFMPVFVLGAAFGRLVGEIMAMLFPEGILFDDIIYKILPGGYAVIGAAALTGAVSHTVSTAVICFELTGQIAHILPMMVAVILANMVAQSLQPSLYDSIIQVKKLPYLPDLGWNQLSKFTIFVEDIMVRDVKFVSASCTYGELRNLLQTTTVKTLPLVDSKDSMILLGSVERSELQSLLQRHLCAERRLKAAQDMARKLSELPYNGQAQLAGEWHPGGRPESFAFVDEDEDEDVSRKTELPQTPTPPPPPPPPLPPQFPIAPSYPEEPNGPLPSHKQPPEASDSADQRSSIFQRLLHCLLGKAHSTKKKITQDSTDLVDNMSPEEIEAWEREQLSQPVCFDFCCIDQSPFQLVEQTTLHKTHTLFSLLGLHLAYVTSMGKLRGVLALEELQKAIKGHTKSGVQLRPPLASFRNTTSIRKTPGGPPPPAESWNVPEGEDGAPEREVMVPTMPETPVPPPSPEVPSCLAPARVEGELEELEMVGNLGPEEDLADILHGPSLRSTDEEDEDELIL
Numbers stand for hits; - = inactive; . = no result shown. Rows were chosen to be rich in hits. Some 1.3% of all compounds tested hit in one or more screens of this group.

SMILES | ANO1 block | TMEM16A act | MT1-MMP act inh | DAGLB inh | TMEM16A reconf | HEK293 Ca mobil | Parental YFP cnt | ClC-1 inh
O=C(CC1(O)C(=O)Nc2ccc(Br)cc21)c1ccccc1 (stereo not given) | . | . | - | - | . | . | . | .
CSc1ccccc1NC(=O)Nc1ccccc1 | 100 | - | - | - | - | - | - | -
Cc1cc(C)n2cc(COc3ccc4ccccc4c3)nc2n1 | - | - | - | - | . | . | . | .
Cc1ccc(S(=O)(=O)N2CCC(=O)N([C@H](COCc3cccc(Cl)c3)Cc3ccccc3)CC2)cc1 | . | . | - | . | . | . | . | .
CC(C)CC1NC(=O)c2cc3ccccc3cc2-n2c1nc1ccc(F)cc1c2=O (stereo not given) | . | . | - | - | . | . | . | .
COc1cc(NC(=O)COc2ccc([N+](=O)[O-])cc2)ccc1NC(=O)c1ccco1 | . | . | - | - | . | . | . | .
O=C(CSc1nnc(Nc2ccccc2)s1)Nc1ccc(S(=O)(=O)N2CCOCC2)cc1 | 25 | - | - | - | - | - | - | -
O=C(C[n+]1ccc(C(=O)c2ccccc2)cc1)Nc1cccc([N+](=O)[O-])c1 | . | . | - | . | . | . | . | .
CCN1CCc2c(sc(N)c2C(N)=O)C1 | - | - | - | - | 27% | - | - | -
CCN(CC)S(=O)(=O)c1cc(C(=O)OCC(=O)Nc2cccc(S(=O)(=O)N(C)C)c2)ccc1F | 25 | - | - | - | - | - | - | -
CC1CCC(NC(=O)CCS(=O)(=O)c2ccc3c(c2)NC(=O)CS3)CC1 (stereo not given) | 25 | - | - | - | - | - | - | -
CCCCc1ccc(N/C(N)=N/c2nc(C)cc(C)n2)cc1 | 100 | -5.6 | - | . | 62% | 43% | - | -
O=C(CNc1ccc(Br)cc1)Nc1cccc(S(=O)(=O)N2CCCC2)c1 | . | - | - | - | . | . | . | .
O=C(CCc1ccccc1)c1c(O)cc(O)cc1O | 100 | - | - | - | 47% | - | - | -
O=C(CNc1cccc(S(=O)(=O)N2CCCC2)c1)Nc1cccc(Br)c1 | 25 | - | - | - | 16.5% | - | - | -
CCOC(=O)N1CCN(c2cc(=O)n(-c3ccccc3Cl)c(=O)[nH]2)CC1 | - | - | - | - | . | . | . | .
O=C1C(Cl)=C(Nc2ccccc2)C(=O)c2ccccc21 | - | - | - | - | . | . | . | .
CN(CC(=O)Nc1cccc(S(=O)(=O)N2CCOCC2)c1)CC(=O)Nc1ccc(Cl)c(C(F)(F)F)c1 | 25 | - | - | - | - | - | - | -
CN1C(=O)/C(=C\c2ccc(OC(=O)c3ccco3)cc2)SC1=S | - | - | - | - | . | . | . | .
Cc1ccc(NC(=O)Cc2ccccc2Cl)cc1S(=O)(=O)N(C)C | - | - | - | - | . | . | . | .
Cc1cccc(-c2noc(-c3csc([C@@H]4C[C@H](O)[C@@H](CO)O4)n3)n2)c1 | . | . | - | . | . | . | . | .
Clc1cnc(N/N=C/c2cccs2)c(Cl)c1 | - | - | - | - | . | . | . | .
O=C(Nc1cccnc1)c1ccc(COc2cc(Cl)ccc2Cl)o1 | - | - | - | - | . | . | . | .
CCN(CC)S(=O)(=O)c1cc(C(=O)OCC(=O)c2ccc3c(c2)NC(=O)CO3)ccc1Cl | 100 | - | - | - | 17.5% | - | - | -
COc1ccccc1-c1csc(C(O)c2cccc(Cl)c2)n1 (stereo not given) | . | . | - | . | . | . | . | .
SMILES | ANO1 block | TMEM16A act | MT1-MMP act inh | DAGLB inh | TMEM16A reconf | HEK293 Ca mobil | Parental YFP cnt | ClC-1 inh
O=C(CCCCCn1c(=O)[nH]c2ccsc2c1=O)NCc1ccc2c(c1)OCO2 | 25 | - | - | - | - | - | - | -
N=c1n(Cc2ccc(Cl)cc2)c2ccccc2n1CC(O)COc1ccccc1 (stereo not given) | 25 | - | - | - | 28% | - | - | -
Cc1ccc(SCCNC(=S)Nc2ccc(C)c(C)c2)cc1 | 100 | - | - | - | 26% | - | - | -
N#CC(c1ccc(F)cc1)c1ccc(C(=O)c2ccc(F)cc2)cc1 (stereo not given) | 100 | - | - | - | 28% | - | - | -
Cc1ccccc1-c1cnc(C(O)c2c(C)ccc3ccccc23)[nH]1 (stereo not given) | . | . | - | . | . | . | . | .
COc1ccc(CCNC(=O)c2ccc(N3CCCC3=O)cc2)cc1 | - | - | - | - | . | . | . | .
COC(=O)c1cc(=O)n(Cc2cccs2)c(=NCc2cccs2)s1 | 25 | - | - | - | - | - | - | -
CCOC(=O)N1CCN(C(=O)c2cc(COc3cccc(C(C)=O)c3)on2)CC1 | - | - | - | - | . | . | . | .
Cc1cccc(OC(=O)Cn2c(C(F)(F)F)nc3ccccc32)c1 | - | - | - | - | . | . | . | .
Nc1[nH]c(C(=O)c2ccccc2)c(-c2ccncc2)c1C(=O)NC1CC1 | . | . | - | . | . | . | . | .
COc1ccc(S(N)(=O)=O)cc1C(=O)OCC(=O)N1CC(=O)Nc2ccccc21 | . | - | - | - | . | . | . | .
CC(C)(C)c1nnc(NS(=O)(=O)c2cc(Cl)ccc2Cl)s1 | - | - | - | - | . | . | . | .
Cc1nc(OCc2ccccc2)c2ccccc2n1 | 100 | - | . | - | - | - | - | -
COc1ccc(OCCSc2nc(C)nc3ccccc23)cc1 | 25 | - | - | - | 58.5% | - | - | -
Cc1ccc(NC(=O)Cc2ccc(Cl)c(Cl)c2)cc1S(=O)(=O)N(C)C | 25 | - | - | - | 16% | - | - | -
CC(=O)Oc1cccc(Nc2ncnc3ccccc23)c1 | - | - | - | - | . | . | . | .
O=C(c1ccc(F)cc1)c1ccc(-c2ccc(F)cc2)nc1 | - | - | - | - | . | . | . | .
Cc1ccc(SCc2cc(=O)[nH]c(Nc3nc(C)c4cccc(C)c4n3)n2)cc1 | - | - | - | - | . | . | . | .
CCOC(=O)CSc1nnc2n(C3CCCCC3)c(=O)c3c4c(sc3n12)CCCC4 | - | - | - | - | . | . | . | .
CSc1ncc(Cl)c(C(=O)Nc2cccc(C)c2)n1 | - | - | - | - | . | . | . | .
COc1ccc(Cl)cc1NC(=O)C(C)N(C)Cc1ccc(C(F)(F)F)cc1 (stereo not given) | 100 | - | - | - | - | - | - | -
Clc1cccc(-c2ccc(C3Nc4cccc5cccc(c45)N3)o2)c1 | . | - | - | - | . | . | . | .
COc1ccc(CN(C)C(=O)c2ccc(NS(=O)(=O)c3ccc(F)cc3)cc2)c(OC)c1OC | - | - | - | - | . | . | . | .
C[C@H]1CN([C@@H](C)CO)S(=O)(=O)c2ccc(Br)cc2O[C@@H]1CN(C)Cc1cccc(F)c1 | . | . | - | - | . | . | . | .
COCC(N)(c1ccccc1)c1nc2ccccc2n1C (stereo not given) | 25 | - | - | - | - | - | - | -
